Assay results taken from ChEMBL document CHEMBL1136574, “Organic phenyl arsonic acid compounds with potent antileukemic activity” (Bioorg Med Chem Lett, 2003).

Assays:
[1] = system: MOLT-3; assay: Antileukemic activity against human leukemia MOLT-3(T-lineage ALL) cell line; type: functional, cell-based
How it was run: (§1)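 Cells treated with compounds in 96-well plates, incubated 48 h at 37 °C; cytotoxicity read by MTT assay; IC50 values calculated by curve fitting.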

[2] = system: NALM-6; assay: Antileukemic activity against human leukemia NALM-6 (B-lineage ALL) cell line; type: functional, cell-based; how it was run: as §1

Compound	IC50 [1] [µM]	IC50 [2] [µM]
COc1cc2ncnc(Nc3ccc([As](=O)(O)O)cc3)c2cc1OC	> 100	> 100
COc1cc2ncnc(Nc3ccccc3[As](=O)(O)O)c2cc1OC	55.6	46.6
CSc1nccc(Nc2ccc(/N=N/c3ccc([As](=O)(O)O)cc3)cc2)n1	4.1	6.1
O=[As](O)(O)c1ccc(/N=N/c2ccc(Nc3[nH]cnc4ncnc3-4)cc2)cc1	21.6	22.5
COc1cc2ncnc(Nc3ccc(/N=N/c4ccc([As](=O)(O)O)cc4)cc3)c2cc1OC	13.9	16.9
O=[As](O)(O)c1ccc(/N=N/c2ccc(Nc3nc(C(Cl)(Cl)Cl)nc4ccccc34)cc2)cc1	2	1.1
CSc1nccc(Nc2ccccc2[As](=O)(O)O)n1	2.3	1.5
CSc1nccc(Nc2ccc([As](=O)(O)O)cc2)n1	9.1	5.6
O=[As](O)(O)c1ccc(Nc2nc(C(Cl)(Cl)Cl)nc3ccccc23)cc1	> 100	> 100
O=[As](O)(O)c1ccccc1Nc1nc(C(Cl)(Cl)Cl)nc2ccccc12	> 100	> 100
Nc1ccc([As](=O)(O)O)cc1 [ARSANILIC ACID]		> 100
